Data on 2 molecules can be found in publication PMC5552226 (EBioMedicine, 2017).

The nature of data set [1]: Plasma oxytocin pharmacokinetics, phase 1 single-dose study. The data set is classed as in vivo, human.
A short description of data set [2]: Safety and tolerability. The data set is classed as in vivo, human. The conditions noted are these: IM 10 IU (17 μg); N = 16. In short, it runs like this: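 Healthy female volunteers in a single-centre, single-blind, fixed-sequence phase 1 study received a single IM dose of test compound, 10 IU, alongside inhaled dosing sessions. Adverse events and serious adverse events were recorded throughout the study. Spirometry, clinical laboratory tests, vital signs, ECG intervals, physical examination and cardiac telemetry were checked at set post-dose times. Follow-up visit 7–21 days after the last inhaled dose. Data were summarised descriptively.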

The conditions of data set [3]: sublingual, male volunteers; ref De Groot et al., 1995; cited from earlier work.
Where [4] appears, read: female, human, plasma, im, 10 IU.

A word on the AUC(0-t): it is the area under the concentration-time curve up to a stated or last time point. The Cmax is the peak of the concentration-time curve. As a reminder, the half-life is the time needed for the level to fall by half in the phase considered. A high value points to slow loss. As for `CC[C@H](C)[C@@H]1NC(=O)[C@H](Cc2ccc(O)cc2)NC(=O)[C@@H](N)CSSC[C@@H](C(=O)N2CCC[C@H]2C(=O)N[C@@H](CC(C)C)C(=O)NCC(N)=O)NC(=O)[C@H](CC(N)=O)NC(=O)[C@H](CCC(N)=O)NC1=O` [IM oxytocin, oxytocin], the “subjects in whom plasma oxytocin remained quantifiable up to 4 h” value in data set [1] (IM 10 IU, LLQ 2 pg/mL) was 5/16. In addition, the “AUC(0–3 h), adjusted geometric mean” value in data set [1] (IM 10 IU, plasma, mixed-effect model, PK population) amounted to 0.12761 ng·h/mL. In data set [1] (setting [4]), this molecule gave an AUC(0-t) of 0.12 ng·h/mL, a Cmax of 0.19 ng/mL, a half-life of 38.4 min and a level at 0.5 h of 0.0822 ng/mL. In data set [1] (setting [4]), the tmax came out at 10.2 min. For the same molecule, in data set [1] (following IM administration (10 IU), plasma), the tmax is reported as ~ 10 min. Also, in data set [2], the “AE that led to discontinuation of study drug or withdrawal from the study, number of subjects” value is given as 0; the “Deaths, number of AEs” value is on record as 0; the “Deaths, number of subjects” value was determined as 0; the “Headache (drug-related), number of AEs” value is 1. Further, in data set [2], the “Led to discontinuation of study drug or withdrawal from the study, number of AEs” value was 0 and the “Non-fatal SAEs, number of subjects” value was 0.
Regarding oxytocin [sublingual oxytocin], in data set [3], the absorption half-life entry is “long absorption half-life”, the bioavailability entry is “poor bioavailability” and the lag time result is “long lag time”.
